From ChEMBL document CHEMBL1132160, “Structure-antiviral activity relationship in the series of pyrimidine and purine N-[2-(2-phosphonomethoxy)ethyl] nucleotide analogues. 1. Derivatives substituted at the carbon atoms of the base” (J Med Chem, 1999)
In brackets after ≈: the same amount, converted by molar mass.

What was measured:
Human alphaherpesvirus 1 [1] = assay: Inhibitory activity against herpes simplex virus type 1 (HSV-1) KOS strain; type: functional, organism-based
In short: (§1)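 Confluent E6SM cell cultures were inoculated with 100 CCID50 of virus and allowed 1 h for adsorption. Residual virus was then removed, and the cells were incubated with test compound at 400, 200, 100, ... μg/mL. Viral cytopathicity was scored once it reached completion in untreated infected controls.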

[2] = Inhibitory activity against murine sarcoma virus induced transformation of murine C3H/3T3 embryo fibroblasts; type: functional, Mus musculus
In short: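 Murine C3H/3T3 embryo fibroblasts were seeded at 5 × 10⁵ cells/mL. After 24 h they were infected with 80 focus-forming units of MSV for 90–120 min at 37 °C. The medium was then replaced with fresh medium containing various compound concentrations, and transformation was examined microscopically after 6 days.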

Cytomegalovirus [3] = assay: Inhibitory activity against cytomegalovirus (CMV) Davis strain; type: functional, organism-based; settings: Human betaherpesvirus 5
In short: (§2)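 HEL cell cultures, grown to confluence, received 100 CCID50 of virus. After 1 h adsorption, the inoculum was removed and the cultures were incubated with serial concentrations of compound (400, 200, 100, ... μg/mL).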

Vaccinia virus = assay: Inhibitory activity against vaccinia virus (VV); type: functional, organism-based; settings: Orthopoxvirus vaccinia
In short: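 Confluent E6SM cell cultures were inoculated with 100 CCID50 of virus and left for 1 h adsorption, then residual virus was removed. Cultures were incubated with test compound at serial concentrations (400, 200, 100, ... μg/mL). Virus-induced cytopathicity was scored once it reached completion in untreated infected control cultures.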

[4] = system: Human immunodeficiency virus 1; assay: Inhibition of human immunodeficiency virus type 1 (HIV-1) induced cytopathogenicity in CEM cells; type: functional, organism-based; settings: Human immunodeficiency virus 1, CCRF-CEM
In short: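 CEM cells (~3 × 10⁵ cells/mL) were infected with 100 CCID50 of HIV-1 (IIIB)/mL and plated with dilutions of compound. After 4 days at 37 °C, giant cell formation was assessed microscopically.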

Human alphaherpesvirus 2 [5] = assay: Inhibitory activity against herpes simplex virus type 2 (HSV-2) G strain; type: functional, organism-based; in short: as §1
[6] = system: Human immunodeficiency virus 2; assay: Inhibition of human immunodeficiency virus type 2 (HIV-2) induced cytopathogenicity in CEM cells; type: functional, organism-based; settings: Human immunodeficiency virus 2, CCRF-CEM
Cytomegalovirus [7] = assay: Inhibitory activity against cytomegalovirus (CMV) AD 169 strain; type: functional, organism-based; settings: Human betaherpesvirus 5; in short: as §2
Human alphaherpesvirus 1 [8] = assay: Inhibition of herpes simplex virus type 1 (HSV-1) F strain; type: functional, organism-based; in short: as §1
[9] = Inhibitory activity against herpes simplex virus type 2 (HSV-2) 196 strain; type: functional; in short: as §1
Human alphaherpesvirus 2 [10] = assay: Inhibitory activity against herpes simplex virus type 2 (HSV-2) Lyons strain; type: functional, organism-based; in short: as §1
Human alphaherpesvirus 1 [11] = assay: Inhibitory activity against herpes simplex virus type 1 (HSV-1) McIntyre strain; type: functional, organism-based; in short: as §1

Compound | EC50 (Human alphaherpesvirus 1 [1]) [µg/mL] | EC50 [2] [µg/mL] | EC50 (Cytomegalovirus [3]) [µg/mL] | EC50 (Vaccinia virus) [µg/mL] | EC50 [4] [µg/mL] | EC50 (Human alphaherpesvirus 2 [5]) [µg/mL] | EC50 [6] [µg/mL] | EC50 (Cytomegalovirus [7]) [µg/mL] | EC50 (Human alphaherpesvirus 1 [8]) [µg/mL] | EC50 [9] [µg/mL] | EC50 (Human alphaherpesvirus 2 [10]) [µg/mL] | EC50 (Human alphaherpesvirus 1 [11]) [µg/mL]
CC(C)CCCCCOP(=O)(COCCn1cnc2c(Cl)nc(N)nc21)OCCCCCC(C)C | > 16 | > 8 | 1 (≈ 1.88 µM) | > 16 | > 4 | > 16 | > 4 | 0.86 (≈ 1.62 µM) |  |  |  | 
Nc1nc(F)nc2c1ncn2CCOCP(=O)(O)O | 70 (≈ 240 µM) | 22.3 (≈ 76.6 µM) | > 50 | 150 (≈ 515 µM) | > 100 | 70 (≈ 240 µM) | 40 (≈ 137 µM) | > 50 |  |  |  | 
Cc1nc(N)nc2c1ncn2CCOCP(=O)(O)O | > 200 | 30 (≈ 104 µM) | > 50 | > 400 | > 100 | 400 (≈ 1390 µM) | > 100 | > 50 |  |  |  | 
Nc1nc(=O)n(CCOCP(=O)(O)O)cc1Br | 20 (≈ 61 µM) | 19.2 (≈ 58.5 µM) | 33 (≈ 101 µM) | > 400 | > 100 | 150 (≈ 457 µM) | > 100 | 30 (≈ 91.4 µM) | 40 (≈ 122 µM) | 100 (≈ 305 µM) | 70 (≈ 213 µM) | 70 (≈ 213 µM)
CC(C)OP(=O)(COCCn1cnc2c(O)nc(N)nc21)OC(C)C | 240 (≈ 643 µM) | 13.5 (≈ 36.2 µM) | > 50 |  | > 100 | 400 (≈ 1070 µM) | > 100 | > 50 | 240 (≈ 643 µM) | 240 (≈ 643 µM) | 240 (≈ 643 µM) | 80 (≈ 214 µM)
O=P(O)(O)COCCn1cnc2c(S)ncnc21 | > 400 | > 200 | 20 (≈ 68.9 µM) | > 400 | > 100 | > 400 | > 100 | 25 (≈ 86.1 µM) | > 400 | > 400 | > 400 | > 400
NC1=NC2N=CC=NC2C(=O)N1CCOCP(=O)(O)O (stereo not drawn) | 70 (≈ 231 µM) | 26.5 (≈ 87.4 µM) | > 50 | 200 (≈ 660 µM) | > 100 | 70 (≈ 231 µM) | > 100 | > 50 | 150 (≈ 495 µM) | 150 (≈ 495 µM) | 70 (≈ 231 µM) | 150 (≈ 495 µM)
CC(C)OP(=O)(COCCn1c(Br)nc2c(N)nc(N)nc21)OC(C)C | > 400 | > 40 | 20 (≈ 44.3 µM) | > 400 | > 100 | > 400 | > 100 | 25 (≈ 55.4 µM) | > 400 | > 400 | 300 (≈ 665 µM) | > 400
Nc1nnc(N)c2c1ncn2CCOCP(=O)(O)O | > 200 | 124 (≈ 430 µM) | > 50 | > 200 | > 100 | > 200 | > 100 | > 50 | > 200 | > 200 | > 200 | > 200
Nc1cc(N)c2ncn(CCOCP(=O)(O)O)c2n1 | 300 (≈ 1040 µM) | 142 (≈ 494 µM) | > 50 | > 400 | > 100 | 300 (≈ 1040 µM) | > 100 | > 50 | > 400 | > 400 | 300 (≈ 1040 µM) | > 400
Nc1cccc2c1ncn2CCOCP(=O)(O)O | > 400 | > 200 | > 50 | > 400 | > 100 | > 400 | > 100 | > 50 |  |  |  | 
CC(C)OP(=O)(COCCn1cnc2c(S)ncnc21)OC(C)C | > 400 | > 40 | > 50 | > 400 | > 100 | > 400 | > 100 | > 50 |  |  |  | 
CC(C)CCCCCOP(=O)(COCCn1cnc2nc(N)nc(Cl)c21)OCCCCCC(C)C | > 16 | > 8 | > 5 | > 16 | > 4 | > 16 | > 4 | 5 (≈ 9.4 µM) |  |  |  | 
Nc1nc(O)nc2c1ncn2CCOCP(=O)(O)O | > 400 | 123 (≈ 425 µM) | > 50 | > 50 | > 100 | > 400 | > 100 | > 50 |  |  |  | 
Nc1ncnc2c1ncn2CCOCP(=O)(O)O [ADEFOVIR] | 3.6 (≈ 13.2 µM) |  | 77 (≈ 282 µM) |  |  | 1.1 (≈ 4.03 µM) |  | 30 (≈ 110 µM) |  |  |  | 
